Measured values taken from ChEMBL document CHEMBL1641579, “Synthesis and biological evaluation of 7-substituted-1-(3-bromophenylamino)isoquinoline-4-carbonitriles as inhibitors of myosin light chain kinase and epidermal growth factor receptor” (Bioorg Med Chem, 2011).

Experiments:
[1] = molecular target: Mitogen-activated protein kinase 14 (Homo sapiens) (UniProt Q16539); test: Inhibition of p38alpha assessed as residual activity at 10 uM
In short: (§1)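 Panel screen by radioactive kinase assay at a single inhibitor concentration. Score is the percent activity remaining relative to DMSO controls (100%).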

[2] = molecular target: RAC-alpha serine/threonine-protein kinase (Homo sapiens) (UniProt P31749); test: Inhibition of PKBalpha assessed as residual activity at 10 uM; in short: as §1
[3] = molecular target: Ribosomal protein S6 kinase beta-1 (Homo sapiens) (UniProt P23443); test: Inhibition of S6K1 assessed as residual activity at 10 uM; in short: as §1
[4] = molecular target: T1, Mitogen-activated protein kinase 15 (Homo sapiens) (UniProt Q8TD08); test: Inhibition of ERK8 assessed as residual activity at 10 uM
T1 sequence (whole entry): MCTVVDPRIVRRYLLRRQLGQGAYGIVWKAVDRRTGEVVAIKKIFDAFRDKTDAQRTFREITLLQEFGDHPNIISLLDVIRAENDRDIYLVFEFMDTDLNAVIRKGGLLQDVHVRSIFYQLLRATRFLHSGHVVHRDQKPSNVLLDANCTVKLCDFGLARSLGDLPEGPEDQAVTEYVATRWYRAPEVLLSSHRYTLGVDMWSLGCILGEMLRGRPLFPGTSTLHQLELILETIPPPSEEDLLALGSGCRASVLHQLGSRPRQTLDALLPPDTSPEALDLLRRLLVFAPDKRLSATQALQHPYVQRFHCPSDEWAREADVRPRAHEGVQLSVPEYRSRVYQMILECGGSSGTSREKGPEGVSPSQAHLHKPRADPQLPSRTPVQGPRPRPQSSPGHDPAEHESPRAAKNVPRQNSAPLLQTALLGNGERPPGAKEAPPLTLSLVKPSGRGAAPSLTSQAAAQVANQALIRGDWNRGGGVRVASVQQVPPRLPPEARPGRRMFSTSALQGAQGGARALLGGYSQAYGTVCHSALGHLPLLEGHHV
In short: (§2)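 Kinase panel screen run as a radioactive activity assay at single compound concentration. Score reported as percent activity remaining relative to DMSO controls (100%).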

[5] = molecular target: Ribosomal protein S6 kinase alpha-5 (Homo sapiens) (UniProt O75582); test: Inhibition of MSK1 assessed as residual activity at 10 uM; in short: as §1
[6] = molecular target: T2, Dual specificity tyrosine-phosphorylation-regulated kinase 2 (Homo sapiens) (UniProt Q92630); test: Inhibition of DYRK2 assessed as residual activity at 10 uM; in short: as §2
T2 sequence (whole entry): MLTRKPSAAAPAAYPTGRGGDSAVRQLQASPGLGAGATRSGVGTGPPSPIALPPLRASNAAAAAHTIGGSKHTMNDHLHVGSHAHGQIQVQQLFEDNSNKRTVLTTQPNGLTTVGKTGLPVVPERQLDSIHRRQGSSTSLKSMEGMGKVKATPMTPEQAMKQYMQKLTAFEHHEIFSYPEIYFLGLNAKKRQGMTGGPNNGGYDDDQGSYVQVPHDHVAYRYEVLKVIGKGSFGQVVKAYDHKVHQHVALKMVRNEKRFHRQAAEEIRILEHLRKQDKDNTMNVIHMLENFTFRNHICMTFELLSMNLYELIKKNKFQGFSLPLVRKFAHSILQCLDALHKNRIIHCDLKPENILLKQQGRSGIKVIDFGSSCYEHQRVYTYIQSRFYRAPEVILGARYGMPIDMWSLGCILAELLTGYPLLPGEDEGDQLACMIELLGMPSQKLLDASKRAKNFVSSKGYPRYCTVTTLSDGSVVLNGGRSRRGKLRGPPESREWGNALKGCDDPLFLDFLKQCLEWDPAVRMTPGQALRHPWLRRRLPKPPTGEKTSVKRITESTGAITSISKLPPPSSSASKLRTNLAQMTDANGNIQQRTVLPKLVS

[7] = molecular target: Misshapen-like kinase 1 (Homo sapiens) (UniProt Q8N4C8); test: Inhibition of MINK1 assessed as residual activity at 10 uM; in short: as §2
[8] = Inhibition of VEGFR assessed as residual activity at 10 uM; in short: as §1
[9] = molecular target: Ribosomal protein S6 kinase alpha-1 (Homo sapiens) (UniProt Q15418); test: Inhibition of RSK1 assessed as residual activity at 10 uM; in short: as §1
[10] = molecular target: T3, Aurora kinase A (Homo sapiens) (UniProt O14965); test: Inhibition of aurora A assessed as residual activity at 10 uM; in short: as §1
T3 sequence (whole entry): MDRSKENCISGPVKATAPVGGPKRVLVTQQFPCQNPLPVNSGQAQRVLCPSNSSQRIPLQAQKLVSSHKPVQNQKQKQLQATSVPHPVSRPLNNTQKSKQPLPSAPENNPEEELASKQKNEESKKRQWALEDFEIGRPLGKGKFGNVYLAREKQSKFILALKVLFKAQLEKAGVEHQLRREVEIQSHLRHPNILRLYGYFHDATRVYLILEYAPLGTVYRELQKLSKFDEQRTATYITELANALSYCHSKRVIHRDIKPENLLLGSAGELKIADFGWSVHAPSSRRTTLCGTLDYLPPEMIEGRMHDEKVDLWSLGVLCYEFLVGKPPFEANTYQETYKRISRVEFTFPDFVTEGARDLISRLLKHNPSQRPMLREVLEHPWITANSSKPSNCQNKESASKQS

[11] = molecular target: MAP kinase-activated protein kinase 3 (Homo sapiens) (UniProt Q16644); test: Inhibition of MAPKAPK3 assessed as residual activity at 10 uM; in short: as §2
[12] = molecular target: Homeodomain-interacting protein kinase 1 (Homo sapiens) (UniProt Q86Z02); test: Inhibition of HIPK1 assessed as residual activity at 10 uM; in short: as §2
[13] = molecular target: Proto-oncogene tyrosine-protein kinase Src (Homo sapiens) (UniProt P12931); test: Inhibition of Src assessed as residual activity at 10 uM; in short: as §1
[14] = molecular target: T4, Serine/threonine-protein kinase STK11 (Homo sapiens) (UniProt Q15831); test: Inhibition of LKB1 assessed as residual activity at 10 uM; in short: as §2
T4 sequence (whole entry): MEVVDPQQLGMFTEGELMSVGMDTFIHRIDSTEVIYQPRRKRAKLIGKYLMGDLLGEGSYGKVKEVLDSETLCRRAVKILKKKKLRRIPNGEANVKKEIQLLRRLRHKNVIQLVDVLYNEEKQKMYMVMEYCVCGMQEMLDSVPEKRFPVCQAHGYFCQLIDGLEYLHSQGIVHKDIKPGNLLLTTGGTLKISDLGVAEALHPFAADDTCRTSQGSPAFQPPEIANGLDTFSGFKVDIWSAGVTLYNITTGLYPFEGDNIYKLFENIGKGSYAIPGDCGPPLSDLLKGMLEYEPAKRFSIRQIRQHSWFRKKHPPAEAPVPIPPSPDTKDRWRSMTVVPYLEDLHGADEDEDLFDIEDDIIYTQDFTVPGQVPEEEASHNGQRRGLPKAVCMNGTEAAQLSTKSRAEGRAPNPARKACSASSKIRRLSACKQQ

[15] = molecular target: Tyrosine-protein kinase BTK (Homo sapiens) (UniProt Q06187); test: Inhibition of BTK assessed as residual activity at 10 uM; in short: as §2
[16] = molecular target: Homeodomain-interacting protein kinase 2 (Homo sapiens) (UniProt Q9H2X6); test: Inhibition of HIPK2 assessed as residual activity at 10 uM; in short: as §2
Sequence of Homeodomain-interacting protein kinase 2 (Homo sapiens) (Q9H2X6 whole entry, looked up): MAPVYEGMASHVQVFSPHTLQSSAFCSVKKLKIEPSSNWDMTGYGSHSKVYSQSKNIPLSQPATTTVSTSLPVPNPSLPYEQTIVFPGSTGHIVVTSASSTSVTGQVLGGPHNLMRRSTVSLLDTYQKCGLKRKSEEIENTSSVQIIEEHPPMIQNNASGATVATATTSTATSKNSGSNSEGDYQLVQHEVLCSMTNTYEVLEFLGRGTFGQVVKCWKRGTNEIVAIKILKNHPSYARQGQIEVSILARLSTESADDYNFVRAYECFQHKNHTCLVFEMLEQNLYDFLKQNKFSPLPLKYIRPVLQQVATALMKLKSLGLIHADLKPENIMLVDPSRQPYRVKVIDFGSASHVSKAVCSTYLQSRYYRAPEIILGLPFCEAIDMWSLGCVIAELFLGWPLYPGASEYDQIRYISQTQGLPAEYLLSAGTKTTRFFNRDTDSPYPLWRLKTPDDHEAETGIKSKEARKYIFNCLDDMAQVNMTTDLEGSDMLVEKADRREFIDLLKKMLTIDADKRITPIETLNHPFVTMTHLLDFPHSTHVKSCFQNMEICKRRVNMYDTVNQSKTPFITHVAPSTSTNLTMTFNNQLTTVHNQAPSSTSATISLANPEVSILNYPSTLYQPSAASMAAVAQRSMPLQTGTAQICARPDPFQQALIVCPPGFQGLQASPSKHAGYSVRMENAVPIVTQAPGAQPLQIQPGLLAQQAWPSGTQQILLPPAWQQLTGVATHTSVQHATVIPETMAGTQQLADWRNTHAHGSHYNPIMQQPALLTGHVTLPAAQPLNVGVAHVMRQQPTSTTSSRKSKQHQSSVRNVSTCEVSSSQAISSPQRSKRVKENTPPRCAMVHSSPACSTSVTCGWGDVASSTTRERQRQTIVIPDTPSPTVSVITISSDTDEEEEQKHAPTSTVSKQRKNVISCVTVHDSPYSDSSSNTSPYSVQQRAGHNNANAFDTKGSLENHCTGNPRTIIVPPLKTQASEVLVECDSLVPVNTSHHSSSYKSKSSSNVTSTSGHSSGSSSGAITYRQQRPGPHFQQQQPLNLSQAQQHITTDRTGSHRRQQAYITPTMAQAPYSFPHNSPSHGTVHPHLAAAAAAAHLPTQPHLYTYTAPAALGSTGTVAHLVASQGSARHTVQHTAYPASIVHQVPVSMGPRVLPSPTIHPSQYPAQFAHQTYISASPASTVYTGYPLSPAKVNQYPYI

Sequence of Misshapen-like kinase 1 (Homo sapiens) (Q8N4C8 whole entry, looked up): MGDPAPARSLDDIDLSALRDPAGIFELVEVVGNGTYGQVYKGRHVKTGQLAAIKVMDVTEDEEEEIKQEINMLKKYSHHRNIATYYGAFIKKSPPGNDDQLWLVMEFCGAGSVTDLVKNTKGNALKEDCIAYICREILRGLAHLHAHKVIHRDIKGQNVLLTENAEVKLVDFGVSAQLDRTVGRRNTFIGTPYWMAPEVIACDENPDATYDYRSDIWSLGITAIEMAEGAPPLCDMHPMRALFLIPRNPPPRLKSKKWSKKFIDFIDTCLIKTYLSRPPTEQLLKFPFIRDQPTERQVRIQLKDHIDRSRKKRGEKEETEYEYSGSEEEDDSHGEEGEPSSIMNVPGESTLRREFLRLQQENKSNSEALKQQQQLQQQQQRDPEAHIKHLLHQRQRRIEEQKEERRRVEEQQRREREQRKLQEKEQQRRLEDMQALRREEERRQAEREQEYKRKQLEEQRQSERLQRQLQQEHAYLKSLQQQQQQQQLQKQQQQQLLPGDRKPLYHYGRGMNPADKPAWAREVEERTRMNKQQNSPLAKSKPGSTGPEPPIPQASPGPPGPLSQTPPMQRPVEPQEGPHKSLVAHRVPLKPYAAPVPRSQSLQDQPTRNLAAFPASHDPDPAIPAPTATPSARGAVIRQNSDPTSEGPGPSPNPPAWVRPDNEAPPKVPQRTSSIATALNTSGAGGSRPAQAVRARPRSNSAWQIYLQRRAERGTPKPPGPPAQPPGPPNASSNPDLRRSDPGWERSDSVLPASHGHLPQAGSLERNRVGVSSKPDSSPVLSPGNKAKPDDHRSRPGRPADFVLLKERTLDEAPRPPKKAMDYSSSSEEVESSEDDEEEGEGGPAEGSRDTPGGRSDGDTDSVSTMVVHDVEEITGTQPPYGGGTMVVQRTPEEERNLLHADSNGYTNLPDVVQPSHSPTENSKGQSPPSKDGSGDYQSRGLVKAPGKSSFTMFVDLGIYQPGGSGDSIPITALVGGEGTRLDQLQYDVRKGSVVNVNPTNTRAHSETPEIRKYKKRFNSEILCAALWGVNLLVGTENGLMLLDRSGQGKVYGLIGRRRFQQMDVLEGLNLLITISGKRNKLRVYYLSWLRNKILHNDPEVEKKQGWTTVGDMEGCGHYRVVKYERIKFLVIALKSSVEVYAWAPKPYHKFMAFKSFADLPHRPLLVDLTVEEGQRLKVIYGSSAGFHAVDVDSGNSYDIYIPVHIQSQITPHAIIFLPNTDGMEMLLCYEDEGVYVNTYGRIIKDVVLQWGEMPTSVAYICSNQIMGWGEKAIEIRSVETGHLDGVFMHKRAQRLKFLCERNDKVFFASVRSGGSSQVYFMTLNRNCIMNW
Sequence of Homeodomain-interacting protein kinase 1 (Homo sapiens) (Q86Z02 whole entry, looked up): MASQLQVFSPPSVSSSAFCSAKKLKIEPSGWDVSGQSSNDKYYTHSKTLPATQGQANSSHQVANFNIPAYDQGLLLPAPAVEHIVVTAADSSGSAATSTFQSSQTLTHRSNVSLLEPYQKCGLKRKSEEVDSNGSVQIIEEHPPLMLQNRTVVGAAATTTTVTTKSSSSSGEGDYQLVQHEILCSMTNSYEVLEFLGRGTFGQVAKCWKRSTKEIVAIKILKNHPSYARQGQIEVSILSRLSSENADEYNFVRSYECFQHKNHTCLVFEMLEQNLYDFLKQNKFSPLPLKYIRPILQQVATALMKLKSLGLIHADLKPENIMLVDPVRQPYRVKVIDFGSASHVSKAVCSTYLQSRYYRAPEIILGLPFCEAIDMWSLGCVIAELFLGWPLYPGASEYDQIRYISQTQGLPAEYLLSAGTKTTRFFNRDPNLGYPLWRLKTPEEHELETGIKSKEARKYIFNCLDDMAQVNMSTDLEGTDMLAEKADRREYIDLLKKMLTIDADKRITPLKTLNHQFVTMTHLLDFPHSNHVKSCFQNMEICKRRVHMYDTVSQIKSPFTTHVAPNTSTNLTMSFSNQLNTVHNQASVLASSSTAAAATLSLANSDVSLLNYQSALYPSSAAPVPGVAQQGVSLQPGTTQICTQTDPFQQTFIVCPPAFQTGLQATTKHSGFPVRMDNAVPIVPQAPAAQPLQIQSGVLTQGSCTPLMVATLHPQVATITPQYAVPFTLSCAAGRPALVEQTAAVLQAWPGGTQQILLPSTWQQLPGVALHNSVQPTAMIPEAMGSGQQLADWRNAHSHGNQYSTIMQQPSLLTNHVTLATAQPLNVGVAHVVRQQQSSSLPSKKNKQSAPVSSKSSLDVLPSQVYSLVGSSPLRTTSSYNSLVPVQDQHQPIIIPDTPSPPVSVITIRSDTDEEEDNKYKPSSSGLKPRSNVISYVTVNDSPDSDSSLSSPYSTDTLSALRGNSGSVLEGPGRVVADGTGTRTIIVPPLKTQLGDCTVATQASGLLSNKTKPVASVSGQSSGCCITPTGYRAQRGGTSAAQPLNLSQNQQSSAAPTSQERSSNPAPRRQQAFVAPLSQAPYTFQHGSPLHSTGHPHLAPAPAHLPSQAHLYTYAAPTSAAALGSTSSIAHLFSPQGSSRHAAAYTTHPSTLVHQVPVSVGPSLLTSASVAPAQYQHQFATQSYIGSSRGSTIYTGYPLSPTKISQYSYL
Sequence of Mitogen-activated protein kinase 14 (Homo sapiens) (Q16539 whole entry): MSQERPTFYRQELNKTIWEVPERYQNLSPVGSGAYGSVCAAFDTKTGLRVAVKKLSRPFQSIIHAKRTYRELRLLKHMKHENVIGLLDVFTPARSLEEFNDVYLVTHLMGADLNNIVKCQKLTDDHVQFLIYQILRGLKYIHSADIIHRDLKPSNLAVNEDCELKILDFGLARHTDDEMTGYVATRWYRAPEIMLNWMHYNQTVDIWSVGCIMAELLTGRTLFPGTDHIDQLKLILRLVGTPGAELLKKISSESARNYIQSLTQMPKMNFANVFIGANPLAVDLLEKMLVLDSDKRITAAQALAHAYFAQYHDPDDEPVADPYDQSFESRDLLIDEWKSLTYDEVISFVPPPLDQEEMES
Sequence of Tyrosine-protein kinase BTK (Homo sapiens) (Q06187 whole entry): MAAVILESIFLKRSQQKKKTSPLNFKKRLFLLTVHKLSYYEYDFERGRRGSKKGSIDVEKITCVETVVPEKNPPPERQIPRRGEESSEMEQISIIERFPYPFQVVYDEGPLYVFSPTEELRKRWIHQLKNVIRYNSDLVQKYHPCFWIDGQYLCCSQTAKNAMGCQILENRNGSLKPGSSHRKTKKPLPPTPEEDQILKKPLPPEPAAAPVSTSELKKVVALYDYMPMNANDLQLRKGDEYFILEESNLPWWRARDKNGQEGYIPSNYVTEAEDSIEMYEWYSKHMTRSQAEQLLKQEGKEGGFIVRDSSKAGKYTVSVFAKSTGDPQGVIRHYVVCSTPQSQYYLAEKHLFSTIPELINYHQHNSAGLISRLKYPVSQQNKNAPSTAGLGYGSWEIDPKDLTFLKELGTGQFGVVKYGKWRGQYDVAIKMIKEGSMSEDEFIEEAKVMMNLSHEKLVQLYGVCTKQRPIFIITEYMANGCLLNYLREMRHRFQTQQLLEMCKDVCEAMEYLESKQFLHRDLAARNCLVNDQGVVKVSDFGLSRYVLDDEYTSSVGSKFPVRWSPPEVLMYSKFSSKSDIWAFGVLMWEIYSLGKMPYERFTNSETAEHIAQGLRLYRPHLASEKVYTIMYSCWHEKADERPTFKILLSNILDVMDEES

Row | SMILES | Activity [1] | Activity [2] | Activity [3] | Activity [4] | Activity [5] | Activity [6] | Activity [7] | Activity [8] | Activity [9] | Activity [10] | Activity [11] | Activity [12] | Activity [13] | Activity [14] | Activity [15] | Activity [16]
1 | CN(C)C/C=C/C(=O)Nc1ccc2c(C#N)cnc(Nc3cccc(Br)c3)c2c1 | 81% | 93% | 71% | 78% | 95% | 68% | 58% | 74% | 79% | 79% | 75% | 100% | 61% | 99% | 52% | 95%
2 | CN1CCN(CCC(=O)Nc2ccc3c(C#N)cnc(Nc4cccc(Br)c4)c3c2)CC1 | 58% | 100% | 82% | 72% | 81% | 83% | 54% | 88% | 84% | 80% | 91% | 83% | 49% | 100% | 76% | 88%
3 | CN(C)CCCC(=O)Nc1ccc2c(C#N)cnc(Nc3cccc(Br)c3)c2c1 | 71% | 100% | 84% | 75% | 86% | 70% | 59% | 87% | 84% | 94% | 96% | 95% | 60% | 100% | 72% | 93%
